# Test results: ChEMBL document CHEMBL2086252, “Syntheses and evaluation of anticonvulsant activity of novel branched alkyl carbamates” (J Med Chem, 2012)
# Calls of active or inactive are those of the source. The calls are words filed in the database; no cut-off is given here.
# Tests used:
# Rattus norvegicus [1] = assay: Anticonvulsant activity in po dosed Sprague-Dawley albino rat assessed as protection against maximal electroshock-induced seizures; type: functional
# Outline: (§1)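 Quantitative testing: rats dosed orally or ip in MES and scMet tests, and mice dosed ip, including the 6 Hz (32 mA) psychomotor seizure test. ED50 and TD50 were reported in mg/kg with ranges in parentheses. Protective index was calculated as TD50/ED50.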
# Rattus norvegicus [2] = assay: Neurotoxicity in pilocarpine-induced status epilepticus Sprague-Dawley albino rat model assessed as minimal motor impairment at 300 mg/kg, ip after 0.25 hr by rotarod test; type: toxicity, organism-based; design: dose 300 mg/kg, route intraperitoneal; settings: in vivo
# Outline: (§2)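 Rat pilocarpine status epilepticus model: test carbamate given at 0 or 30 min after the first observed Racine stage 3 motor seizure, which marks SE onset. Neurotoxicity was scored within the same model.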
# Rattus norvegicus [3] = assay: Anticonvulsant activity in po dosed Sprague-Dawley albino rat assessed as protection against subcutaneous metrazol-induced seizures; type: functional; outline: as §1
# Rattus norvegicus [4] = assay: Neurotoxicity in pilocarpine-induced status epilepticus Sprague-Dawley albino rat model assessed as minimal motor impairment at 100 mg/kg, ip after 0.25 hr by rotarod test; type: toxicity, organism-based; design: dose 100 mg/kg, route intraperitoneal; settings: in vivo
# Mus musculus [5] = assay: Anticonvulsant activity in albino CF1 mouse assessed as protection against maximal electroshock-induced seizures at 30 mg/kg, ip after 0.5 hrs; type: functional, organism-based; design: dose 30 mg/kg
# Outline: (§3)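 Mice dosed ip at 30, 100 or 300 mg/kg, then tested 0.5 h and 4 h after administration in the MES or scMet test. Protection was recorded as animals protected over animals tested. Neurotoxicity was recorded as motor impairment or sedation, as animals affected over animals tested.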
# Mus musculus [6] = assay: Anticonvulsant activity in albino CF1 mouse assessed as protection against maximal electroshock-induced seizures at 30 mg/kg, ip after 4 hrs; type: functional, organism-based; design: dose 30 mg/kg; outline: as §3
# Mus musculus [7] = assay: Anticonvulsant activity in albino CF1 mouse assessed as protection against maximal electroshock-induced seizures at 300 mg/kg, ip after 0.5 hrs; type: functional, organism-based; design: dose 300 mg/kg; outline: as §3
# Rattus norvegicus [8] = assay: Neurotoxicity in pilocarpine-induced status epilepticus Sprague-Dawley albino rat model assessed as minimal motor impairment at 300 mg/kg, ip after 2 hrs by rotarod test; type: toxicity, organism-based; design: dose 300 mg/kg, route intraperitoneal; settings: in vivo; outline: as §2
# [9] = Neurotoxicity in po dosed Sprague-Dawley albino rat assessed as minimal motor impairment by rotarod test; type: toxicity, organism-based; settings: in vivo
# Outline: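 Rats dosed orally; 4 rats per time point after dosing. Neurotoxicity was scored as motor impairment or sedation and reported as number of animals affected over number tested.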
# Rattus norvegicus [10] = assay: Neurotoxicity in pilocarpine-induced status epilepticus Sprague-Dawley albino rat model assessed as minimal motor impairment at 100 mg/kg, ip after 2 hrs by rotarod test; type: toxicity, organism-based; design: dose 100 mg/kg, route intraperitoneal; settings: in vivo
# Mus musculus [11] = assay: Neurotoxicity in albino CF1 mouse assessed as minimal motor impairment at 30 mg/kg, ip after 4 hrs by rotarod test; type: toxicity, organism-based; design: dose 30 mg/kg, route intraperitoneal; settings: in vivo; outline: as §3
# Mus musculus [12] = assay: Anticonvulsant activity in albino CF1 mouse assessed as protection against subcutaneous metrazol-induced seizures at 100 mg/kg, ip after 0.5 hrs; type: functional, organism-based; design: dose 100 mg/kg; outline: as §3
# Rattus norvegicus [13] = assay: Anticonvulsant activity in Sprague-Dawley albino rat assessed as protection against maximal electroshock-induced seizures at 30 mg/kg, po after 4 hrs; type: functional, organism-based; design: dose 30 mg/kg
# Outline: (§4)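 Rats dosed orally. Anti-MES protection was scored as animals protected over animals tested at each time after dosing. Neurotoxicity was scored as motor impairment or sedation, as animals affected over animals tested.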
# Rattus norvegicus [14] = assay: Neurotoxicity in pilocarpine-induced status epilepticus Sprague-Dawley albino rat model assessed as minimal motor impairment at 100 mg/kg, ip after 0.5 hrs by rotarod test; type: toxicity, organism-based; design: dose 100 mg/kg, route intraperitoneal; settings: in vivo
# Mus musculus [15] = assay: Neurotoxicity in albino CF1 mouse assessed as minimal motor impairment at 30 mg/kg, ip after 0.5 hrs by rotarod test; type: toxicity, organism-based; design: dose 30 mg/kg, route intraperitoneal; settings: in vivo; outline: as §3
# Mus musculus [16] = assay: Anticonvulsant activity in albino CF1 mouse assessed as protection against subcutaneous metrazol-induced seizures at 300 mg/kg, ip after 4 hrs; type: functional, organism-based; design: dose 300 mg/kg; outline: as §3
# Rattus norvegicus [17] = assay: Neurotoxicity in pilocarpine-induced status epilepticus Sprague-Dawley albino rat model assessed as minimal motor impairment at 100 mg/kg, ip after 4 hrs by rotarod test; type: toxicity, organism-based; design: dose 100 mg/kg, route intraperitoneal; settings: in vivo
# Rattus norvegicus [18] = assay: Anticonvulsant activity in Sprague-Dawley albino rat assessed as protection against pilocarpine-induced status epilepticus at 65 mg/kg, ip; type: functional, organism-based; design: dose 65 mg/kg
# Outline: (§5)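 Pilocarpine status epilepticus model in rats. Number and severity of convulsive seizures were observed behaviourally.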
# Rattus norvegicus [19] = assay: Neurotoxicity in pilocarpine-induced status epilepticus Sprague-Dawley albino rat model assessed as minimal motor impairment at 30 mg/kg, ip after 0.5 hrs by rotarod test; type: toxicity, organism-based; design: dose 30 mg/kg, route intraperitoneal; settings: in vivo; outline: as §2
# Rattus norvegicus [20] = assay: Neurotoxicity in Sprague-Dawley albino rat assessed as minimal motor impairment at 30 mg/kg, po by rotarod test; type: toxicity, organism-based; design: dose 30 mg/kg, route oral; settings: in vivo; outline: as §4
# Rattus norvegicus [21] = assay: Neurotoxicity in pilocarpine-induced status epilepticus Sprague-Dawley albino rat model assessed as minimal motor impairment at 30 mg/kg, ip after 4 hrs by rotarod test; type: toxicity, organism-based; design: dose 30 mg/kg, route intraperitoneal; settings: in vivo; outline: as §2
# Mus musculus [22] = assay: Neurotoxicity in albino CF1 mouse assessed as minimal motor impairment at 300 mg/kg, ip after 4 hrs by rotarod test; type: toxicity, organism-based; design: dose 300 mg/kg, route intraperitoneal; settings: in vivo; outline: as §3
# Mus musculus [23] = assay: Anticonvulsant activity in albino CF1 mouse assessed as protection against subcutaneous metrazol-induced seizures at 100 mg/kg, ip after 4 hrs; type: functional, organism-based; design: dose 100 mg/kg; outline: as §3
# Rattus norvegicus [24] = assay: Neurotoxicity in pilocarpine-induced status epilepticus Sprague-Dawley albino rat model assessed as minimal motor impairment at 30 mg/kg, ip after 2 hrs by rotarod test; type: toxicity, organism-based; design: dose 30 mg/kg, route intraperitoneal; settings: in vivo; outline: as §2
# Rattus norvegicus [25] = assay: Neurotoxicity in pilocarpine-induced status epilepticus Sprague-Dawley albino rat model assessed as minimal motor impairment at 300 mg/kg, ip after 1 hr by rotarod test; type: toxicity, organism-based; design: dose 300 mg/kg, route intraperitoneal; settings: in vivo; outline: as §2
# Rattus norvegicus [26] = assay: Neurotoxicity in pilocarpine-induced status epilepticus Sprague-Dawley albino rat model assessed as minimal motor impairment at 300 mg/kg, ip after 4 hrs by rotarod test; type: toxicity, organism-based; design: dose 300 mg/kg, route intraperitoneal; settings: in vivo; outline: as §2
# Rattus norvegicus [27] = assay: Neurotoxicity in pilocarpine-induced status epilepticus Sprague-Dawley albino rat model assessed as minimal motor impairment at 30 mg/kg, ip after 1 hr by rotarod test; type: toxicity, organism-based; design: dose 30 mg/kg, route intraperitoneal; settings: in vivo; outline: as §2
# Rattus norvegicus [28] = assay: Protective index, ratio of TD50 for po dosed Sprague-Dawley albino rat by rotarod test to ED50 for po dosed Sprague-Dawley albino rat by maximal electroshock seizures test; type: functional
# Outline: (§6)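 Protective index calculated as TD50/ED50, with TD50 and ED50 taken from the same species and dosing route.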
# Rattus norvegicus [29] = assay: Anticonvulsant activity in Sprague-Dawley albino rat assessed as protection against maximal electroshock-induced seizures at 30 mg/kg, po after 1 hr; type: functional, organism-based; design: dose 30 mg/kg; outline: as §4
# Mus musculus [30] = assay: Neurotoxicity in albino CF1 mouse assessed as minimal motor impairment at 100 mg/kg, ip after 4 hrs by rotarod test; type: toxicity, organism-based; design: dose 100 mg/kg, route intraperitoneal; settings: in vivo; outline: as §3
# Rattus norvegicus [31] = assay: Protective index, ratio of TD50 for po dosed Sprague-Dawley albino rat by rotarod test to ED50 for po dosed Sprague-Dawley albino rat by subcutaneous metrazol seizures test; type: functional; outline: as §6
# Mus musculus [32] = assay: Anticonvulsant activity in albino CF1 mouse assessed as protection against subcutaneous metrazol-induced seizures at 30 mg/kg, ip after 0.5 hrs; type: functional, organism-based; design: dose 30 mg/kg; outline: as §3
# Mus musculus [33] = assay: Anticonvulsant activity in albino CF1 mouse assessed as protection against subcutaneous metrazol-induced seizures at 30 mg/kg, ip after 4 hrs; type: functional, organism-based; design: dose 30 mg/kg; outline: as §3
# Mus musculus [34] = assay: Anticonvulsant activity in albino CF1 mouse assessed as protection against subcutaneous metrazol-induced seizures at 300 mg/kg, ip after 0.5 hrs; type: functional, organism-based; design: dose 300 mg/kg; outline: as §3
# Mus musculus [35] = assay: Anticonvulsant activity in albino CF1 mouse assessed as protection against maximal electroshock-induced seizures at 100 mg/kg, ip after 4 hrs; type: functional, organism-based; design: dose 100 mg/kg; outline: as §3
# Rattus norvegicus [36] = assay: Anticonvulsant activity in ip dosed Sprague-Dawley albino rat assessed as protection against pilocarpine-induced status epilepticus after 0.5 hrs; type: functional; outline: as §5
# Rattus norvegicus [37] = assay: Anticonvulsant activity in Sprague-Dawley albino rat assessed as protection against maximal electroshock-induced seizures at 30 mg/kg, po after 2 hrs; type: functional, organism-based; design: dose 30 mg/kg; outline: as §4
# Mus musculus [38] = assay: Anticonvulsant activity in albino CF1 mouse assessed as protection against maximal electroshock-induced seizures at 100 mg/kg, ip after 0.5 hrs; type: functional, organism-based; design: dose 100 mg/kg; outline: as §3
# Rattus norvegicus [39] = assay: Neurotoxicity in pilocarpine-induced status epilepticus Sprague-Dawley albino rat model assessed as minimal motor impairment at 300 mg/kg, ip after 0.5 hrs by rotarod test; type: toxicity, organism-based; design: dose 300 mg/kg, route intraperitoneal; settings: in vivo; outline: as §2
# Mus musculus [40] = assay: Anticonvulsant activity in albino CF1 mouse assessed as protection against maximal electroshock-induced seizures at 300 mg/kg, ip after 4 hrs; type: functional, organism-based; design: dose 300 mg/kg; outline: as §3
# Rattus norvegicus [41] = assay: Neurotoxicity in pilocarpine-induced status epilepticus Sprague-Dawley albino rat model assessed as minimal motor impairment at 30 mg/kg, ip after 0.25 hr by rotarod test; type: toxicity, organism-based; design: dose 30 mg/kg, route intraperitoneal; settings: in vivo; outline: as §2
structure (smiles),measurement,setting,value
CCC(C)C(CC)COC(N)=O (racemic),ED50,Rattus norvegicus [1],52 mg/kg
same,Activity,Rattus norvegicus [2],Toxic
same,ED50,Rattus norvegicus [3],68 mg/kg
same,Activity,Rattus norvegicus [4],Toxic
same,Activity,Mus musculus [5],inactive
same,Activity,Mus musculus [6],inactive
same,Activity,Mus musculus [7],Active
same,Activity,Rattus norvegicus [8],Non-toxic
same,TD50,[9],291 mg/kg
same,Activity,Rattus norvegicus [10],Toxic
same,Activity,Mus musculus [11],Non-toxic
same,Activity,Mus musculus [12],Active
same,Activity,Rattus norvegicus [13],inactive
same,Activity,Rattus norvegicus [14],Toxic
same,Activity,Mus musculus [15],Non-toxic
same,Activity,Mus musculus [16],inactive
same,Activity,Rattus norvegicus [17],Toxic
same,Activity,Rattus norvegicus [18],Active
same,Activity,Rattus norvegicus [19],Non-toxic
same,Activity,Rattus norvegicus [20],Non-toxic
same,Activity,Rattus norvegicus [21],Toxic
same,Activity,Mus musculus [22],Non-toxic
same,Activity,Mus musculus [23],inactive
same,Activity,Rattus norvegicus [24],Toxic
same,Activity,Rattus norvegicus [25],Toxic
same,Activity,Rattus norvegicus [26],Non-toxic
same,Activity,Rattus norvegicus [27],Non-toxic
same,Ratio TD50/ED50,Rattus norvegicus [28],5.5
same,Activity,Rattus norvegicus [29],inactive
same,Activity,Mus musculus [30],Non-toxic
same,Ratio TD50/ED50,Rattus norvegicus [31],4.3
same,Activity,Mus musculus [32],inactive
same,Activity,Mus musculus [33],inactive
same,Activity,Mus musculus [34],Active
same,Activity,Mus musculus [35],inactive
same,ED50,Rattus norvegicus [36],96 mg/kg
same,ED97,Rattus norvegicus [36],174 mg/kg
same,Activity,Rattus norvegicus [37],inactive
same,Activity,Mus musculus [38],Active
same,Activity,Rattus norvegicus [39],Toxic
same,Activity,Mus musculus [40],inactive
same,Activity,Rattus norvegicus [41],Non-toxic
